Assay results: article PMC2813889 (Toxicon : official journal of the International Society on …, 2009)
pIC50: −log10 of the molar value. Read-outs that look alike come from different tables or passages of the source.

Key:
[1] = target: protein phosphatase 2A (PP2A) (Homo sapiens, UniProt P67775); experiment: Protein phosphatase 2A inhibition assay; assay type: biochemical
Method in brief: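 Colorimetric PP2A inhibition after a published method. Samples incubated 1 h at room temperature and read at 405 nm. A standard curve of the parent toxin was prepared identically to the samples. Isolated metabolite concentrations were set by LC-MS against a single-point calibration (10 μL of 6.2 μM parent toxin, 50 ng). IC50 taken from activity versus log concentration curves.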

CYP3A4 = CYP3A4 (Homo sapiens, UniProt P08684); experiment: Incubation of OA with recombinant CYP3A4 and CYP3A4 enzyme kinetics; assay type: in vitro ADME
Sequence of CYP3A4 (P08684 whole entry): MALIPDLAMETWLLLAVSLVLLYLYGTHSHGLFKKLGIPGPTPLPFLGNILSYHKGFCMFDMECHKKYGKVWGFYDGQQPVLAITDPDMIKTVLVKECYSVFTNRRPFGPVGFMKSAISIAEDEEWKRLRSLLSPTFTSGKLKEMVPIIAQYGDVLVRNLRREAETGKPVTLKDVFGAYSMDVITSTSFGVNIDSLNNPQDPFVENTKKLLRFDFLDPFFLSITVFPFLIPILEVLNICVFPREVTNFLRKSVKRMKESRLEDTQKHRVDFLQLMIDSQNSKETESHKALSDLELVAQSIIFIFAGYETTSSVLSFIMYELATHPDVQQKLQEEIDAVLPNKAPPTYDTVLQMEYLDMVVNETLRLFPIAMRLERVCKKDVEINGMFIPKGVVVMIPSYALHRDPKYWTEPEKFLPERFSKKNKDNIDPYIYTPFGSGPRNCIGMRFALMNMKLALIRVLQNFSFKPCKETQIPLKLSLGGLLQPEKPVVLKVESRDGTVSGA

CYP3A5 = CYP3A5 (Homo sapiens, UniProt P20815); experiment: Incubation of OA with recombinant CYP3A5; assay type: in vitro ADME; conditions: CYP 3A5 reaction, after 6 hrs of incubation
Sequence of CYP3A5 (P20815 whole entry): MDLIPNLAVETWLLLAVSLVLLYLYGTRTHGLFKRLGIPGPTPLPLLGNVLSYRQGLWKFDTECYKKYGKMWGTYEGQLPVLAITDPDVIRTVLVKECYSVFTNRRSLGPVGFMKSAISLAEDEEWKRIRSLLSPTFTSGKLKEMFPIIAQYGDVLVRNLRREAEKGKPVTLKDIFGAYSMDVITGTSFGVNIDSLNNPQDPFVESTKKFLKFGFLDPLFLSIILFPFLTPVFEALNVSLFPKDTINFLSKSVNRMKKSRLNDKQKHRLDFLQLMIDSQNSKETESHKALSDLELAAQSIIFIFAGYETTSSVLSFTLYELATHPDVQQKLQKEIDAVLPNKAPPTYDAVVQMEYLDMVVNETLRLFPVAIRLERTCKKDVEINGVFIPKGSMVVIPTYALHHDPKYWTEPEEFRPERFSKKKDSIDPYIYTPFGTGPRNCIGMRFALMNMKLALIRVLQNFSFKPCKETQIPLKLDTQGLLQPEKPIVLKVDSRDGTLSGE

[2] = test system: CYP1A1, 1A2, 2C8, 2C9, 2C19, 2D6, 2E1; experiment: Incubation of OA with the seven other recombinant P450s; assay type: in vitro ADME, human; conditions: same incubation conditions, limit of detection 0.1 ng OA
[3] = Incubation of OA with pooled human liver microsomes; assay type: in vitro ADME; conditions: 5 mg mL^-1 protein, 5 μM OA, 37 °C, 30 min
various liver cell lines = conditions: depending on cell line; ref Souid-Mensi, et al., 2008; cited from earlier work

Sequence of protein phosphatase 2A (PP2A) (P67775 whole entry): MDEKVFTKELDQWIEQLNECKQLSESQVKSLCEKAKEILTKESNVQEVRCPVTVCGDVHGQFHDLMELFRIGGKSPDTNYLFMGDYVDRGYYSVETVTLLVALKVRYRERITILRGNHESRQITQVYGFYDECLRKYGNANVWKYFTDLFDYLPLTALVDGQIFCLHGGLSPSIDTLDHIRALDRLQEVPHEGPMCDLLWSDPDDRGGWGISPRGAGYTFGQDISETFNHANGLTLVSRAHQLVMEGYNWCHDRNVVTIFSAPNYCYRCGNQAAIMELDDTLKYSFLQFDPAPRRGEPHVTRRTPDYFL

Compound	pIC50 ([1]; read-out: IC50, inhibition of PP2A, 1 h at room temperature, read at 405 nm)	pIC50 [1]	overall yield of all four metabolites (CYP3A4; CYP3A4 reaction, after 6 hrs of incubation)	Vmax for the oxidation of OA by CYP3A4 (CYP3A4; double-reciprocal plots, OA 10 μM to 100 μM, 300 pmol 3A4)	Km (CYP3A4; human, recombinant CYP3A4)	overall yield of all four metabolites (CYP3A5)	metabolism of OA by the seven other P450s [2]	metabolite formation in pooled human liver microsomes [3]	LD50 for OA with various liver cell lines (various liver cell lines)
11S-hydroxy okadaic acid [metabolite 2]	8.87								
C=C1[C@@H](O)[C@@H]2O[C@]3(CC[C@H](/C=C/[C@@H](C)[C@@H]4CC(C)=C[C@@]5(O[C@H](C[C@@](C)(O)C(=O)O)CC[C@H]5O)O4)O3)CC[C@H]2O[C@@H]1[C@@H](O)C[C@H](C)[C@H]1O[C@@]2(CCCCO2)CC[C@H]1C [OA, Okadaic acid]		9.21	31.3%	7.23 nmol of metabolites nmol^-1 min^-1	73.4 µM	6.1%	none of the seven other P450s metabolized OA	four metabolites, identical to those formed in CYP3A4 incubations, were produced	10 to 100 nM
